Laboratory results from ChEMBL document CHEMBL3091377, “Small molecule fusion inhibitors: design, synthesis and biological evaluation of (Z)-3-(5-(3-benzyl-4-oxo-2-thioxothiazolidinylidene)methyl)-N-(3-carboxy-4-hydroxy)phenyl-2,5-dimethylpyrroles and related derivatives targeting HIV-1 gp41” (Bioorg Med Chem, 2013).
pEC50, pIC50: −log10 of the molar value. Calls of active or inactive are those of the source. The rule behind the calls is not given here.

Experiments:
[1] = (§1) Inhibition of HIV-1 gp41-mediated 6-helix bundle formation after 30 mins by sandwich ELISA; design: species or system Human immunodeficiency virus 1
Outline: (§2)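 Peptide N36 (2 µM) preincubated with compound at graded concentrations, 37 °C, 30 min. C34 (2 µM) then added and incubated a further 30 min at 37 °C. Mixture captured on wells coated with rabbit IgG against gp41 six-helix bundle (10 µg/mL); A450 read. Percent inhibition versus no-compound control; IC50 calculated; triplicate.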

[2] = test system: Human immunodeficiency virus 1; assay: Antiviral activity against enfuvirtide-resistant HIV-1 NL4-3 harboring gp41 (36G)V38A/N42T mutation infected in human MT2 cells assessed as inhibition of p24 antigen production after 4 days by ELISA; assay type: functional, organism-based
Outline: (§3)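 1 × 10^4 MT-2 cells infected with virus (100 TCID50) in RPMI 1640 with 10% serum, with or without compound at graded concentrations, overnight. Supernatant then replaced with compound-free medium. Day 4 supernatant lysed with 5% Triton X-100. p24 quantified by HIVIG-capture sandwich ELISA with recombinant p24 standard curve, A450. IC50 by CalcuSyn, triplicate, mean ± SD.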

[3] = test system: Human immunodeficiency virus 1; assay: Antiviral activity against enfuvirtide-resistant HIV-1 NL4-3 harboring gp41 (36G)V38E/N42S mutation infected in human MT2 cells assessed as inhibition of p24 antigen production after 4 days by ELISA; assay type: functional, organism-based; outline: as §3
[4] = test system: Human immunodeficiency virus 1; assay: Antiviral activity against enfuvirtide-resistant HIV-1 NL4-3 harboring gp41 (36G)N42T/N43K mutation infected in human MT2 cells assessed as inhibition of p24 antigen production after 4 days by ELISA; assay type: functional, organism-based; outline: as §3
[5] = test system: Human immunodeficiency virus 1; assay: Antiviral activity against enfuvirtide-resistant HIV-1 NL4-3 harboring gp41 (36G)V38A mutation infected in human MT2 cells assessed as inhibition of p24 antigen production after 4 days by ELISA; assay type: functional, organism-based; outline: as §3
[6] = test system: Human immunodeficiency virus 1; assay: Antiviral activity against enfuvirtide-resistant HIV-1 NL4-3 harboring gp41 (36G)V38A/N42D mutation infected in human MT2 cells assessed as inhibition of p24 antigen production after 4 days by ELISA; assay type: functional, organism-based; outline: as §3
[7] = test system: Human immunodeficiency virus 1; assay: Antiviral activity against enfuvirtide-sensitive HIV-1 NL4-3 harboring gp41 (36G)N42S mutation infected in human MT2 cells assessed as inhibition of p24 antigen production after 4 days by ELISA; assay type: functional, organism-based; outline: as §3
[8] = Selectivity index, ratio of CC50 for human MT2 cells to EC50 for HIV1 3B; assay type: toxicity, cell-based; conditions: read-out: Ratio CC50/EC50
Outline: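 Selectivity index calculated as CC50 (XTT, MT-2 cells, 4 days) divided by EC50 (p24 inhibition in HIV-1 IIIB-infected MT-2 cells).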

[9] = Cytotoxicity against human MT2 cells after 4 days by XTT assay; assay type: cell-based
Outline: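 XTT assay on MT-2 cells (5 × 10^5/mL mixed with equal volume of compound at graded concentrations). Incubated 4 days, then XTT (1 mg/mL) containing 0.02 µM phenazine methosulphate added. A450 read after 4 h; CC50 calculated as concentration giving 50% cytotoxicity.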

[10] = test system: Human immunodeficiency virus 1; assay: Antiviral activity against HIV1 3B infected in human MT2 cells assessed as inhibition of p24 antigen production after 4 days by ELISA; assay type: functional, organism-based; conditions: Human immunodeficiency virus 1, 3B, MT2, 96 h
Outline: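 MT-2 cells (1 × 10^4) infected with HIV-1 IIIB at 100 TCID50 in RPMI 1640 with 10% serum (printed "PBS"), compound at graded concentrations overnight. Supernatant then replaced with compound-free medium. Day 4: supernatant lysed in equal volume 5% Triton X-100, p24 quantified by sandwich ELISA against recombinant p24 standard curve. Triplicate; EC50 from percent inhibition.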

[11] = test system: Human immunodeficiency virus 1; assay: Ratio of IC50 for enfuvirtide-resistant HIV-1 NL4-3 harboring gp41 (36G)V38A/N42T mutation to IC50 for enfuvirtide-sensitive HIV-1 NL4-3 harboring gp41 (36G)N42S mutation; assay type: functional
Outline: (§4)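 MT-2 cells (1 × 10^4) were infected overnight in RPMI 1640 with 100 TCID50 of the NL4-3 (36G) N42S or mutant strain, with graded compound. Medium was then replaced without compound. On day 4, supernatant was lysed in 5% Triton X-100 and p24 measured by HIVIG-capture ELISA (A450, recombinant p24 standard). IC50 was taken from triplicates, and the ratio was mutant IC50 over N42S IC50.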

[12] = test system: Human immunodeficiency virus 1; assay: Ratio of IC50 for enfuvirtide-resistant HIV-1 NL4-3 harboring gp41 (36G)V38E/N42S mutation to IC50 for enfuvirtide-sensitive HIV-1 NL4-3 harboring gp41 (36G)N42S mutation; assay type: functional; outline: as §4
[13] = test system: Human immunodeficiency virus 1; assay: Ratio of IC50 for enfuvirtide-resistant HIV-1 NL4-3 harboring gp41 (36G)N42T/N43K mutation to IC50 for enfuvirtide-sensitive HIV-1 NL4-3 harboring gp41 (36G)N42S mutation; assay type: functional; outline: as §4
[14] = test system: Human immunodeficiency virus 1; assay: Ratio of IC50 for enfuvirtide-resistant HIV-1 NL4-3 harboring gp41 (36G)V38A mutation to IC50 for enfuvirtide-sensitive HIV-1 NL4-3 harboring gp41 (36G)N42S mutation; assay type: functional; outline: as §4
[15] = test system: Human immunodeficiency virus 1; assay: Ratio of IC50 for enfuvirtide-resistant HIV-1 NL4-3 harboring gp41 (36G)V38A/N42D mutation to IC50 for enfuvirtide-sensitive HIV-1 NL4-3 harboring gp41 (36G)N42S mutation; assay type: functional; outline: as §4
[16] = test system: Human immunodeficiency virus 1; assay: as §1; outline: as §2

Molecule | pIC50 [1] | selectivity ratio [8] | CC50 at 96 h [9] [µM] | pEC50 [10] | also measured
COC(=O)c1cccc(CN2C(=O)/C(=C/c3cc(C)n(-c4ccc(O)c(C(=O)O)c4)c3C)SC2=S)c1 | 5.74 | 128 | 38.5 | 6.52 | pIC50 [2]: 5.55; pIC50 [3]: 5.47; pIC50 [4]: 5.70; pIC50 [5]: 5.76; pIC50 [6]: 6.14; pIC50 [7]: 5.65
Cc1cc(/C=C2\SC(=S)N(Cc3ccccc3Br)C2=O)c(C)n1-c1ccc(O)c(C(=O)O)c1 |  | 0.6 | 25.7 | 4.39 | 
Cc1cc(/C=C2\SC(=S)N(Cc3ccccc3)C2=O)c(C)n1-c1ccc(Cl)c(C(=O)O)c1 | 4.46 | 3.6 | 68.3 | 4.72 | 
Cc1cc(/C=C2\SC(=S)N(Cc3ccc(C(=O)O)cc3)C2=O)c(C)n1-c1ccc(O)c(C(=O)O)c1 | 4.17 | 14.7 | 105 | 5.15 | 
Cc1cc(/C=C2\SC(=S)N(Cc3ccccc3)C2=O)c(C)n1-c1ccc(O)c(C(=O)O)c1 | 4.92 | 50.2 | 159 | 5.49 | 
Cc1cc(/C=C2\SC(=S)N(Cc3ccc(C(C)(C)C)cc3)C2=O)c(C)n1-c1ccc(O)c(C(=O)O)c1 | 5.59 | 61.3 | 55.2 | 6.05 | pIC50 [2]: 5.75; pIC50 [3]: 5.57; pIC50 [4]: 5.71; pIC50 [5]: 5.37; pIC50 [6]: 5.69; pIC50 [7]: 6.33
Cc1cc(/C=C2\SC(=S)N(Cc3ccccc3)C2=O)c(C)n1-c1cccc(C(=O)O)c1 | 4.34 | 5.5 | 83.4 | 4.82 | 
enfuvirtide |  |  |  |  | Ratio IC50 [11]: >20; Ratio IC50 [12]: >20; Ratio IC50 [13]: >20; Ratio IC50 [14]: >20; Ratio IC50 [15]: >20; pIC50 [2]: 5.78; pIC50 [3]: < 5.70; pIC50 [4]: < 5.70; pIC50 [5]: < 5.70; pIC50 [6]: 5.81; pIC50 [7]: 7.11
Cc1cc(/C=C2\SC(=S)N(Cc3cccc(Br)c3)C2=O)c(C)n1-c1ccc(O)c(C(=O)O)c1 | 5.11 | 1.5 | 48.2 | 4.49 | 
Cc1cc(/C=C2\SC(=S)N(Cc3cccc(C(=O)O)c3)C2=O)c(C)n1-c1ccc(O)c(C(=O)O)c1 | 4.68 | > 8.3 | > 100 | 4.92 | 
Cc1cc(/C=C2\SC(=S)N(Cc3cccc(C(F)(F)F)c3)C2=O)c(C)n1-c1ccc(O)c(C(=O)O)c1 | 5.04 | 6.7 | 26.3 | 5.41 | 
Cc1ccc(C)n1-c1ccc(O)c(C(=O)O)c1 | 4.43 | 191 |  | 6.15 | 
COc1ccc(CN2C(=O)/C(=C/c3cc(C)n(-c4ccc(O)c(C(=O)O)c4)c3C)SC2=S)cc1 | 6.05 | 3.8 | 75.3 | 4.70 | 
Cc1cc(/C=C2\SC(=S)N(Cc3ccccc3C(F)(F)F)C2=O)c(C)n1-c1ccc(O)c(C(=O)O)c1 | 4.65 | 1 | 28.8 | 4.54 | 
COC(=O)c1ccc(CN2C(=O)/C(=C/c3cc(C)n(-c4ccc(O)c(C(=O)O)c4)c3C)SC2=S)cc1 | 5.74 | 24.6 | 36.9 | 5.82 | pIC50 [2]: 5.78; pIC50 [3]: 5.56; pIC50 [4]: 5.64; pIC50 [5]: 5.31; pIC50 [6]: 5.66; pIC50 [7]: 5.70
COc1cccc(CN2C(=O)/C(=C/c3cc(C)n(-c4ccc(O)c(C(=O)O)c4)c3C)SC2=S)c1 | 5.68 | 4.4 | 102 | 4.63 | 
Cc1cc(/C=C2\SC(=S)N(CCc3ccccc3)C2=O)c(C)n1-c1ccc(O)c(C(=O)O)c1 | 4.90 | 4.2 | 26 | 5.21 | 
Cc1cc(/C=C2\SC(=S)N(Cc3ccc(Br)cc3)C2=O)c(C)n1-c1ccc(O)c(C(=O)O)c1 | 4.99 | 2.2 | 94.4 | 4.37 | 
Cc1cc(/C=C2\SC(=S)N(c3ccccc3)C2=O)c(C)n1-c1ccc(O)c(C(=O)O)c1 |  | > 2.8 | > 100 | 4.45 | inhibition [16]: inactive
Cc1cc(/C=C2\SC(=S)N(Cc3ccc(C(F)(F)F)cc3)C2=O)c(C)n1-c1ccc(O)c(C(=O)O)c1 | 4.73 | 2.7 | 45.9 | 4.76 | 
